The source made the active and inactive calls. The calls are words filed in the database; no cut-off is given here.

One data set relates to Human respirovirus 3. Kind of data set: Antiviral activity against Parainfluenza virus type 3 infected in african green monkey Vero cells assessed as inhibition of virus-induced cytopathic effect at <=100 uM. The data set is classed as functional, organism-based. The method in brief: (§1)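 Confluent cell monolayers were inoculated with 100 CCID₅₀ of virus, and virus was adsorbed for 1 h. Residual virus was then removed and cells were incubated with serial compound concentrations ([…], ... µM). Cytopathicity was scored once it reached completion in untreated virus-infected control cultures.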
(In general: Cytopathic effects are the visible damage that an infection or toxin causes in cultured cells.)

Data set [1] relates to Mammalian orthoreovirus 3. Kind of data set: Antiviral activity against Reovirus 3 infected in african green monkey Vero cells assessed as inhibition of virus-induced cytopathic effect at <=100 uM. Format: functional, organism-based.
A further data set concerns Sindbis virus. Kind of data set: Antiviral activity against Sindbis virus infected in african green monkey Vero cells assessed as inhibition of virus-induced cytopathic effect at <=100 uM. The data set is classed as functional, organism-based. Put shortly: as §1
In a further data set the test system is Punta Toro virus. Briefly: Antiviral activity against Punta Toro virus infected in african green monkey Vero cells assessed as inhibition of virus-induced cytopathic effect at <=100 uM. Format: functional, organism-based. Put shortly: as §1
For data set [2], the system named is Human betaherpesvirus 5. Kind of data set: Antiviral activity against HCMV AD169 infected in HEL cells assessed as inhibition of virus-induced cytopathic effect at <=100 uM. The data set is classed as functional, organism-based. The method in brief:
as §1

Data set [3] has as its system Human betaherpesvirus 5. Briefly: Antiviral activity against HCMV Davis infected in HEL cells assessed as inhibition of virus-induced cytopathic effect at <=100 uM. The data set is classed as functional, organism-based. The method in brief: as §1
The subject of data set [4] is Human alphaherpesvirus 3. Briefly: Antiviral activity against thymidine kinase expressing Varicella zoster virus Oka infected in human HEL cells assessed as inhibition of virus-induced cytopathic effect at <=100 uM. Format: functional, organism-based. The method in brief: as §1
For data set [5], the system named is Human alphaherpesvirus 3. Briefly: Antiviral activity against thymidine kinase deficient Varicella zoster virus 07/1 infected in human HEL cells assessed as inhibition of virus-induced cytopathic effect at <=100 uM. The data set is classed as functional, organism-based. The method in brief: as §1
The test system of data set [6] is Human immunodeficiency virus 1. Kind of data set: Antiviral activity against HIV1 3B replication in human CEM cells assessed as virus-induced giant cell formation at <=100 uM after 4 days. The data set is classed as functional, organism-based. The settings on record: CCRF-CEM. Put shortly: (§2)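 CEM cells (~3 × 10⁵ cells/cm³) were infected with 100 CCID₅₀/mL of HIV-1(III_B) or HIV-2(ROD) and seeded into wells containing compound dilutions. After 4 days at 37 °C, virus-induced giant cell formation was examined microscopically.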

Data set [7] concerns Human immunodeficiency virus 2. Briefly: Antiviral activity against HIV2 ROD replication in human CEM cells assessed as virus-induced giant cell formation at <=100 uM after 4 days. Format: functional, organism-based. To be noted: CCRF-CEM. The method in brief:
as §2

A further data set has as its system L1210. Briefly: Cytostatic activity against mouse L1210 cells at <=500 uM after 2 days by Coulter counting analysis. Format: ADME, cell-based. The settings on record: l1210, 48 h. Put shortly: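 Murine leukemia L1210 cells were seeded at 50000 cells per well with varying compound concentrations. Viable cell number was counted by Coulter counter after 2 days.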

The nature of data set [8]: Cytostatic activity against human Molt4/C8 cells at <=500 uM after 3 days by Coulter counting analysis. The data set is classed as ADME, cell-based. The settings on record: molt-4, 72 h. Put shortly: (§3)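 Molt4/C8 or CEM lymphocytes were seeded at 75000 cells per well with varying compound concentrations. Viable cells were counted by Coulter counter after 3 days. CC₅₀ is the concentration inhibiting cell proliferation by 50%.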

Another data set concerns CCRF-CEM. Kind of data set: Cytostatic activity against human CEM cells at <=500 uM after 3 days by Coulter counting analysis. The data set is classed as cell-based. To be noted: 72 h. Put shortly:
as §3

The test system of data set [9] is Human alphaherpesvirus 1. Kind of data set: Antiviral activity against HSV1 KOS infected in HEL cells assessed as virus-induced cytopathic effect at <=100 uM. The data set is classed as functional, organism-based.
Data set [10] concerns Human alphaherpesvirus 1. Kind of data set: Antiviral activity against acyclovir-resistant […] kinase-deficient HSV1 KOS infected in HEL cells assessed as virus-induced cytopathic effect at <=100 uM. Format: functional, organism-based.
The subject of a further data set is Human alphaherpesvirus 2. Kind of data set: Antiviral activity against HSV2 strain G infected in HEL cells assessed as virus-induced cytopathic effect at <=100 uM. Format: functional, organism-based.
In the next data set the test system is Vaccinia virus. Kind of data set: Antiviral activity against Vaccinia virus infected in HEL cells assessed as inhibition of virus-induced cytopathic effect at <=100 uM. The data set is classed as functional, organism-based. To be noted: Orthopoxvirus vaccinia.
For data set [11], the system named is Vesicular stomatitis virus. Briefly: Antiviral activity against Vesicular stomatitis virus infected in HEL cells assessed as inhibition of virus-induced cytopathic effect at <=100 uM. Format: functional, organism-based.
Data set [12] deals with Vesicular stomatitis virus. Briefly: Antiviral activity against Vesicular stomatitis virus infected in human HeLa cells assessed as inhibition of virus-induced cytopathic effect at <=100 uM. Format: functional, organism-based.
Another data set deals with Coxsackievirus B4. Kind of data set: Antiviral activity against Coxsackievirus B4 infected in human HeLa cells assessed as inhibition of virus-induced cytopathic effect at <=100 uM. The data set is classed as functional, organism-based. The method in brief:
as §1

The test system of data set [13] is Respiratory syncytial virus. Briefly: Antiviral activity against Respiratory syncytial virus infected in human HeLa cells assessed as inhibition of virus-induced cytopathic effect at <=100 uM. The data set is classed as functional, organism-based. Put shortly:
as §1

The subject of data set [14] is Moloney murine sarcoma virus. Kind of data set: Antiviral activity against Moloney sarcoma virus replication infected in mouse […] cells assessed as virus-induced transformation of cells at <=100 uM measured on day 6 postinfection. The data set is classed as functional, organism-based. The method in brief: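 Murine C3H/3T3 embryo fibroblasts were grown to confluency and infected with Moloney murine sarcoma virus at 75 focus-forming units. Compound concentrations were then added, and virus-induced transformation was examined microscopically at day 6 postinfection.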

On to `NC(=O)Cc1ccn([C@@H]2O[C@H](CO)[C@@H](O)[C@@H]2O)c(=O)c1F`, for which the outcome (in the data set on Human respirovirus 3; in data set [1]; with Sindbis virus; in the data set on Punta Toro virus; with Human betaherpesvirus 5 [2]; with Human betaherpesvirus 5 [3]) was inactive. Also, the outcome (in the data set with Human alphaherpesvirus 3 [4]; in the data set with Human alphaherpesvirus 3 [5]; in data set [6]; in data set [7]; in the data set on Human alphaherpesvirus 1 [9]; with Human alphaherpesvirus 1 [10]) was inactive. In addition, the result (in the data set on Human alphaherpesvirus 2; with Vaccinia virus; in data set [11]; in data set [12]; in the data set with Coxsackievirus B4; in data set [13]) was inactive. Besides, the outcome in [14] was inactive. Besides, the Activity entry (in the data set on L1210; in [8]; in the data set on CCRF-CEM) was “Not Active” in each case.

As to `O=c1c(F)c(O)ccn1[C@@H]1O[C@H](CO)[C@@H](O)[C@@H]1O`, the result (in the data set on Human respirovirus 3; in data set [1]; in the data set with Sindbis virus; in the data set with Punta Toro virus; in the data set with Human betaherpesvirus 5 [2]; in the data set on Human betaherpesvirus 5 [3]) was inactive. Also, the outcome (with Human alphaherpesvirus 3 [4]; in the data set with Human alphaherpesvirus 3 [5]; in data set [6]; in data set [7]; with Human alphaherpesvirus 1 [9]; with Human alphaherpesvirus 1 [10]) was inactive. Further, the result (in the data set on Human alphaherpesvirus 2; in the data set on Vaccinia virus; in data set [11]; in [12]; with Coxsackievirus B4; in data set [13]) was inactive. Further, the result in data set [14] was inactive. Moreover, the Activity entry (with L1210; in [8]; with CCRF-CEM) was “Not Active” in each case.

On to `CC1(O)C=CN([C@@H]2O[C@H](CO)[C@@H](O)[C@H]2O)C(=O)C1(F)F` (some centres not stated), for which the outcome (with Human respirovirus 3; in data set [1]; with Sindbis virus; in the data set with Punta Toro virus; in the data set on Human betaherpesvirus 5 [2]; with Human betaherpesvirus 5 [3]) was inactive. Moreover, the result (in the data set on Human alphaherpesvirus 3 [4]; with Human alphaherpesvirus 3 [5]; in [6]; in data set [7]; in the data set with Human alphaherpesvirus 1 [9]; with Human alphaherpesvirus 1 [10]) was inactive. The result (with Human alphaherpesvirus 2; in the data set with Vaccinia virus; in [11]; in data set [12]; with Coxsackievirus B4; in data set [13]) was inactive. Moreover, the result in data set [14] was inactive. Also, the Activity result (in the data set with L1210; in data set [8]; in the data set on CCRF-CEM) was “Not Active” throughout.

`NC(=O)Cc1ccn([C@@H]2O[C@H](CO)[C@@H](O)[C@H]2O)c(=O)c1F`: the outcome (in the data set with Human respirovirus 3; in data set [1]; with Sindbis virus; in the data set with Punta Toro virus; in the data set on Human betaherpesvirus 5 [2]; with Human betaherpesvirus 5 [3]) was inactive. The outcome (with Human alphaherpesvirus 3 [4]; in the data set with Human alphaherpesvirus 3 [5]; in data set [6]; in [7]; in the data set on Human alphaherpesvirus 1 [9]; with Human alphaherpesvirus 1 [10]) was inactive. Moreover, the outcome (with Human alphaherpesvirus 2; in the data set on Vaccinia virus; in data set [11]; in data set [12]; with Coxsackievirus B4; in [13]) was inactive. Moreover, the result in data set [14] was inactive. In addition, the Activity entry (with L1210; in data set [8]; with CCRF-CEM) was “Not Active” each time.

For `O=C1N([C@@H]2O[C@H](CO)[C@@H](O)[C@H]2O)C=CC(O)(c2ccccc2)C1(F)F` (some centres not stated), the outcome (with Human respirovirus 3; in data set [1]; in the data set on Sindbis virus; with Punta Toro virus; in the data set with Human betaherpesvirus 5 [2]; in the data set on Human betaherpesvirus 5 [3]) was inactive. Besides, the result (in the data set on Human alphaherpesvirus 3 [4]; in the data set on Human alphaherpesvirus 3 [5]; in data set [6]; in data set [7]; with Human alphaherpesvirus 1 [9]; in the data set with Human alphaherpesvirus 1 [10]) was inactive. Further, the result (in the data set with Human alphaherpesvirus 2; in the data set with Vaccinia virus; in [11]; in [12]; with Coxsackievirus B4; in [13]) was inactive. Also, the result in data set [14] was inactive. Further, the Activity result (with L1210; in [8]; in the data set on CCRF-CEM) was “Not Active” each time.

On to `C#CC1(O)C=CN([C@H]2C[C@H](O)[C@@H](CO)O2)C(=O)C1(F)F` (some centres not stated), for which the result (in the data set with Human respirovirus 3; in data set [1]; in the data set with Sindbis virus; with Punta Toro virus; with Human betaherpesvirus 5 [2]; in the data set with Human betaherpesvirus 5 [3]) was inactive. Further, the outcome (in the data set with Human alphaherpesvirus 3 [4]; in the data set with Human alphaherpesvirus 3 [5]; in [6]; in data set [7]; with Human alphaherpesvirus 1 [9]; in the data set with Human alphaherpesvirus 1 [10]) was inactive. Besides, the result (in the data set with Human alphaherpesvirus 2; in the data set on Vaccinia virus; in [11]; in [12]; in the data set with Coxsackievirus B4; in data set [13]) was inactive. For the same molecule, the result in data set [14] was inactive. Besides, the Activity entry (in the data set on L1210; in data set [8]; in the data set with CCRF-CEM) was “Not Active” in each case.

(Values after ChEMBL document CHEMBL1138488, “Synthesis and biological evaluation of 3,3-difluoropyridine-2,4(1H,3H)-dione and 3-deaza-3-fluorouracil base and nucleoside derivatives” (J Med Chem, 2009).)
